ChEMBL document CHEMBL1149659 (Bioorg Med Chem Lett, 2007)
Converted amounts (≈) assume the structure as drawn. The source made the active and inactive calls. The rule behind the calls is not given here.

Assays:
3T3-L1 (Mus musculus) = assay: Inhibition of [1-14C]sodium acetate uptake in mouse 3T3-L1 cells at 2 uM
3T3-L1 [1] = assay: Inhibition of mouse 3T3-L1 cell differentiation at 2 uM
[2] = target: T1, Peroxisome proliferator-activated receptor gamma (Homo sapiens) (UniProt P37231); assay: Activation of PPARgamma transcriptional activity in U20S cells at 0.01 to 1 uM; format: functional, cell-based; details: U2OS
T1 sequence (whole entry): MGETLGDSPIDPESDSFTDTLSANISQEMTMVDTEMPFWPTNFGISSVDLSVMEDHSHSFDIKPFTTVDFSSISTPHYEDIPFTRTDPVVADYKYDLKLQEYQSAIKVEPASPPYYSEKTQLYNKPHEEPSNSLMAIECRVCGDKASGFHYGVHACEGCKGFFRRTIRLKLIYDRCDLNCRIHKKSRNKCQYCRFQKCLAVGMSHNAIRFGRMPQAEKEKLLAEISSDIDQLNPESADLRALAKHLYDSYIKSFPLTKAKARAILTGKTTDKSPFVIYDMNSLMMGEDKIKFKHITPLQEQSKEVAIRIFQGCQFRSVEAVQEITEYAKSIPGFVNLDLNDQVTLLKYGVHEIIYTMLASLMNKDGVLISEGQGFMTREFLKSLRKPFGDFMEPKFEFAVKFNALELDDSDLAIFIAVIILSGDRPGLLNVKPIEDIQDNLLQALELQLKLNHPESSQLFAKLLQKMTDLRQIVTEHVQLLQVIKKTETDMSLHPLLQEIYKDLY
Outline: (§1)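 U2OS cells transfected with PPARγ expression plasmid, matching reporter plasmid and pCMV-β-galactosidase as internal control; reporter transcriptional activity measured with or without 1 μM pioglitazone stimulation; means of triplicate cultures.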

[3] = target: T1, Peroxisome proliferator-activated receptor gamma (Homo sapiens); assay: Antagonist activity at pioglitazone-stimulated PPARgamma transcriptional activity in U2OS cells at 1 uM; format: functional, cell-based
Outline: as §1

3T3-L1 [4] = assay: Stimulation of mouse 3T3-L1 cells differentiation at 2 to 4 uM in presence of guanosine; format: functional, cell-based
Outline: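 3T3-L1 cells with 50 μM guanosine added to suppress IMPDH-related effects; adipocyte differentiation stimulation examined at 2–4 μM.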

3T3-L1 [5] = assay: Inhibition of mouse 3T3-L1 cell differentiation assessed as minimal effective concentration by oil-red O staining method
[6] = target: T2, Peroxisome proliferator-activated receptor gamma (Homo sapiens, UniProt P37231); assay: Binding affinity to PPARgamma
T2 sequence (P37231 whole entry): T1 sequence (whole entry)

3T3-L1 [7] = assay: Inhibition of mouse 3T3-L1 cell differentiation by oil-red O staining method; format: functional
Outline: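 Insulin-induced differentiation of 3T3-L1 pre-adipocytes into adipocytes; reduction in oil-red O stained cells judged under a microscope to give minimal inhibitory concentration.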

Compound | Activity (3T3-L1 [1]) | other results
CCOC(=O)COc1c(C)c2c(c(O)c1C/C=C(\C)CCC(=O)OC)C(=O)OC2 | inactive | inhibition (3T3-L1 (Mus musculus)): 0%
COc1c(C)c2c(c(O)c1C/C=C(\C)CCC(=O)O)C(=O)OC2 [MYCOPHENOLIC ACID] | Active | Activity [2]: Active; Activity [3]: Active; Activity (3T3-L1 [4]): Active; Activity (3T3-L1 [5]): 0.2 µM; Kd [6]: 110 µM
COC(=O)CC/C(C)=C/Cc1c(O)c(C)c2c(c1OS(=O)(=O)c1ccc(C)cc1)C(=O)OC2 | inactive | –
COc1c(C)c2c(c(OC)c1C/C=C(\C)CCC(=O)O)C(=O)OC2 | inactive | –
COC(=O)CC/C(C)=C/Cc1c(O)c2c(c(C)c1OC(=O)c1cccnc1)COC2=O | inactive | –
COC(=O)CC/C(C)=C/Cc1c(O)c2c(c(C)c1OC(=O)c1ccncc1)COC2=O | inactive | inhibition (3T3-L1 (Mus musculus)): 3%
C/C(=C\Cc1c(O)c(C)c2c(c1O)C(=O)OC2)CCC(=O)O | inactive | –
COCCOCOc1c(C/C=C(\C)CCC(=O)OC)c(OC(=O)c2cccnc2)c(C)c2c1C(=O)OC2 | inactive | –
COC(=O)CC/C(C)=C/Cc1c(OC)c(C)c2c(c1OC)C(=O)OC2 | inactive | –
COC(=O)CC/C(C)=C/Cc1c(O)c2c(c(C)c1OC)COC2=O | Active | Activity [3]: Active
COCCOCOc1c(C/C=C(\C)CCC(=O)OC)c(OC(=O)c2ccncc2)c(C)c2c1C(=O)OC2 | inactive | –
COc1c(C)c2c(c(OC(C)=O)c1C/C=C(\C)CCC(=O)O)C(=O)OC2 | Active | Activity [3]: Active; inhibition (3T3-L1 (Mus musculus)): 86%
COCCOCOc1c(C/C=C(\C)CCC(=O)OC)c(O)c(C)c2c1C(=O)OC2 | inactive | inhibition (3T3-L1 (Mus musculus)): 10%
C/C=C/C1=CC(=O)[C@@H](O)[C@@H]1O [TERREIN] | – | MIC (3T3-L1 [7]): 81 µM (≈ 12.5 µg/mL)
COC(=O)CC/C(C)=C/Cc1c(OC)c(C)c2c(c1OS(=O)(=O)c1ccc(C)cc1)C(=O)OC2 | inactive | –
COC(=O)CC/C(C)=C/Cc1c(O)c(C)c2c(c1O)C(=O)OC2 | inactive | –
CCOC(=O)COc1c(C)c2c(c(OCOCCOC)c1C/C=C(\C)CCC(=O)OC)C(=O)OC2 | inactive | –
